Experimental data of several laboratories.
NTSR1: Neurotensin receptor type 1 (NTSR1, Homo sapiens, UniProt P30989)
PIK3CD: Phosphatidylinositol 4,5-bisphosphate 3-kinase catalytic subunit delta isoform (PIK3CD, Homo sapiens, UniProt O00329)
COQ8A: Atypical kinase COQ8A, mitochondrial (COQ8A, Homo sapiens, UniProt Q8NI60)
ATP2A1: Sarcoplasmic/endoplasmic reticulum calcium ATPase 1 (ATP2A1, Oryctolagus cuniculus, UniProt P04191)

Structure (SMILES)	target	read-out	action	method	pH	endpoint	value
C=C[C@@]1(C)CC(=O)[C@]2(O)[C@@]3(C)[C@@H](O)CCC(C)(C)[C@@H]3[C@H](O)[C@H](OC(C)=O)[C@@]2(C)O1	Adenylate cyclase type 5 (ADCY5, Homo sapiens, UniProt O95622)	cAMP	agonist	TR-FRET	–	EC50	10 µM
COc1ccccc1C1CCN(c2nc(C3CC3)nc3ccc(N4CCC(N(C)C)C4)cc23)CC1 (stereo not shown)	NTSR1	β-arrestin recruitment	agonist	–	–	EC50	~65700 µM
CC(C)(C)OC(=O)N1CCN(Cc2ccn(Cc3ccc(Cl)cc3)c(=O)c2O)CC1	Lysine-specific demethylase 4E (KDM4E, Homo sapiens, UniProt B2RXH2)	enzyme activity	inhibitor	AlphaScreen	–	IC50	6.18 µM
NC(=O)c1ncc(N2CCCCC2)nc1Nc1ccc(C2CCN(C[C@H]3CCN(c4ccc5c(c4)C(=O)N(C4CCC(=O)NC4=O)C5=O)C3)CC2)cc1 (stereo partly shown)	Tyrosine-protein kinase BTK (BTK, Homo sapiens, UniProt Q06187, T474I)	binding	–	SPR	–	Kd	0.018 µM
COc1ccccc1C1CCN(c2nc(C3(C)CCCC3)nc3ccc(N(C)CCO)cc23)CC1	NTSR1	β-arrestin recruitment	agonist	–	–	EC50	40.2 µM
COc1cc2ncnc(Nc3ccc4c(c3)/C(=C/c3ccccc3)C(=O)N4C)c2cc1OC	PIK3CD	enzyme activity	inhibitor	ADP detection	–	IC50	0.277 µM
Cc1noc(C)c1Cc1ccc(C(=O)N2CCc3c(nc4cc(-c5ccccc5)[nH]n4c3=O)C2)o1	COQ8A	ligand displacement	–	TR-FRET	–	IC50	0.49 µM
Cc1nc(Nc2ccc3c(c2)C(C)(C)C(=O)N3)c2ccccc2n1	PIK3CD	enzyme activity	inhibitor	ADP detection	–	IC50	> 1 µM
Cc1ccc2c(=O)cc(C(=O)Nc3c(C(=O)c4ccc(F)cc4)oc4ccccc34)oc2c1C	COQ8A	ligand displacement	–	TR-FRET	–	IC50	9.68 µM
COc1cc(/C=C/C(=O)CC(=O)/C=C/c2ccc(O)c(OC)c2)ccc1O	ATP2A1	binding	–	fluorescence	pH 7.2	Kd	6.8 µM
Cc1nc(Nc2ccc3c(c2)/C(=C/c2ccccc2C)C(=O)N3)c2ccccc2n1	PIK3CD	enzyme activity	inhibitor	ADP detection	–	IC50	0.126 µM
Nc1ncnc2c1ncn2[C@@H]1O[C@H](COP(=O)(O)OP(=O)(O)OP(=O)(O)O)[C@@H](O)[C@H]1O	P2X purinoceptor 3 (P2rx3, Rattus norvegicus, UniProt P49654)	ion current	agonist	patch clamp	–	EC50	0.271 µM
Cc1ccc(Nc2nc3nonc3nc2Nc2cccc(C(F)(F)F)c2)cc1Cl	COQ8A	ligand displacement	–	TR-FRET	–	IC50	0.97 µM
Cc1nc(Nc2ccc3c(c2)CC(=O)N3)c2ccccc2n1	PIK3CD	enzyme activity	inhibitor	ADP detection	–	IC50	0.397 µM
C[C@]12C[C@H](O)[C@H]3[C@@H](CCC4=CC(=O)CC[C@@]43C)[C@@H]1CC[C@@H]2C(=O)CO	Mineralocorticoid receptor (NR3C2, Homo sapiens, UniProt P08235)	reporter gene	agonist	luciferase	–	EC50	0.0113 µM
CCCn1nc(C)c(-c2cc(C(=O)N3CCc4nc5cc(-c6ccccc6)[nH]n5c(=O)c4C3)[nH]n2)c1C	COQ8A	ligand displacement	–	TR-FRET	–	IC50	1.72 µM
COc1cc(/C=C/C(=O)O)ccc1O	ATP2A1	binding	–	fluorescence	pH 7.2	Kd	86 µM
O=C(Nc1nc2n(n1)C(c1ccc(F)cc1)C=C(c1ccccc1)N2)c1cccc([N+](=O)[O-])c1 (stereo not shown)	COQ8A	ligand displacement	–	TR-FRET	–	IC50	3.85 µM
Cc1nc(Nc2ccc3c(c2)/C(=C/c2ccccc2)C(=O)N3Cc2ccccc2)c2ccccc2n1	PIK3CD	enzyme activity	inhibitor	ADP detection	–	IC50	0.225 µM
